Common to all, as to assay type: functional
Experiment [1] can be described thus: Antioxidant activity assessed as hydroxyl radical scavenging activity at 5 uM after 1 hr by 2-Deoxy-D-ribose degradation assay in presence of FeCl3 and EDTA. The method, boiled down:
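The 1 mL mixture held 10 mM KH2PO4-KOH pH 7.4, 2-deoxy-D-ribose, FeCl3 made up in 2 mM Na2EDTA, H2O2, ascorbic acid and 5 μM compound added from DMSO. It was incubated 1 h at 37 °C, then thiobarbituric acid in NaOH and trichloroacetic acid were added and it was heated 15 min at 100 °C. Absorbance was read at 535 nm. Controls: no compound (100% MDA) and no deoxyribose (blank). Triplicate.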

Experiment [2] deals with Radical scavenging activity. Put plainly: Antioxidant activity assessed as DPPH free radical scavenging activity after 60 mins by spectrophotometric analysis. Put shortly: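 Compound in ethanol, 1 to 100 μM, combined 1:9 with 0.002% (w/v) ethanolic DPPH; absorbance read at 517 nm after 60 min against an ethanol-only control. Triplicate measurements. Inhibition of discoloration expressed as percent of control; IC50 (concentration scavenging 50% of DPPH) obtained from the inhibition curve.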
On the technique in general: Loss of DPPH colour is used to gauge radical scavenging.

Experiment [3] in a line: Antioxidant activity assessed as hydroxyl radical scavenging activity at 5 uM after 1 hr by 2-Deoxy-D-ribose degradation assay in presence of FeCl3. The method, boiled down: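 Hydroxyl radical attack on 2-deoxy-D-ribose in 10 mM KH2PO4-KOH pH 7.4 with FeCl3 made up in buffer (no EDTA), H2O2, ascorbic acid and 5 μM compound from DMSO. Incubated 1 h at 37 °C. TBA/TCA was added, the mixture heated at 100 °C for 15 min, and MDA read at 535 nm. Result is percent protection against the compound-free control. Triplicate.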

The subject of experiment [4] is Radical scavenging activity. Briefly: Antioxidant activity assessed as DPPH free radical scavenging activity measured as remaining DPPH at 10 uM after 5 mins by spectrophotometric analysis relative to control.
Experiment [5] relates to Radical scavenging activity. Put plainly: Antioxidant activity assessed as DPPH free radical scavenging activity measured as remaining DPPH at 100 uM after 60 mins by spectrophotometric analysis relative to control. The method, boiled down: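 100 μM compound in ethanol mixed 1:9 with 0.002% (w/v) ethanolic DPPH. Absorbance at 517 nm after 60 min, compared with an ethanol control. Value is percent of DPPH remaining, run in triplicate.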

Experiment [6] relates to Radical scavenging activity. Briefly: Antioxidant activity assessed as DPPH free radical scavenging activity measured as remaining DPPH at 10 uM after 2 mins by spectrophotometric analysis relative to control.
Experiment [7] relates to Radical scavenging activity. Put plainly: Antioxidant activity assessed as DPPH free radical scavenging activity measured as remaining DPPH at 100 uM after 5 mins by spectrophotometric analysis relative to control.

For 26 compounds, Activity, IC50 and DPPH remaining results are on record in ChEMBL document CHEMBL3286332, “Synthesis and radical scavenging activity of phenol-imidazole conjugates” (Bioorg Med Chem Lett, 2014).

Bounds are passed on as bounds.

On to `N#Cc1ncn(-c2ccc(O)cc2)c1/N=C/c1ccc(O)c(O)c1O`, for which the Activity in experiment [1] is 38%; in experiment [3], 28%; in experiment [4], below 50%. Also, the 50% inhibitory concentration (IC50) in experiment [2] amounted to 7.2 µM.
Turning to `Cn1cnc(C#N)c1/N=C/c1cc(O)c(O)c(O)c1`, the Activity in experiment [1] stood at 54%; in experiment [3], 44%. Moreover, the half-maximal inhibitory concentration (IC50) in experiment [2] amounted to 4.7 µM.
Take `Cn1cnc(C#N)c1N`: the values for the Activity in experiment [1] and in experiment [3] were 54% and 23%, respectively. The DPPH remaining in experiment [5] turned out to be 94.2%.
For `COc1ccc(-n2cnc(C#N)c2N)cc1`, the Activity in experiment [1] stood at 46%; in experiment [3] it was 29%. Besides, the DPPH remaining in experiment [5] was 94.2%.
With `Cn1cnc(C#N)c1/N=C/c1ccc(O)c(O)c1`, the Activity is 52% in experiment [1] and 27% in experiment [3]. Besides, the IC50 in experiment [2] came out at 3.8 µM.
Regarding `N#Cc1ncn(-c2ccc(O)cc2)c1/N=C/c1ccc(O)c(O)c1`, the Activity was 60% in experiment [1], 38% in experiment [3], below 50% in experiment [6] and below 50% in experiment [4]. Besides, the IC50 in experiment [2] was 3.2 µM.
On to `N#Cc1ncn(-c2ccc(F)cc2)c1N`, for which the Activity in experiment [1] stood at 50%; in experiment [3] it was 19%. In experiment [5], the DPPH remaining came out at 94.1%.
The like results for `N#Cc1ncn(-c2ccc(O)cc2)c1N` were, in that order, 47%, 57% and 94.8%.
Regarding `N#Cc1ncn(-c2ccc(O)cc2)c1/N=C/c1cc(O)c(O)c(O)c1`, the Activity in experiment [1] is 49%; in experiment [3], 51%; in experiment [6] it was below 50%; in experiment [4], below 50%. For the same compound, the IC50 in experiment [2] amounted to 4.8 µM.
Regarding `O=Cc1cc(O)c(O)c(O)c1`, the Activity in experiment [1] came out at 50%; in experiment [3], 38%. The IC50 in experiment [2] came out at 6 µM.
The like results for `COc1ccc(-n2cnc(C#N)c2/N=C/c2ccc(O)c(O)c2)cc1` were, in that order, 61%, 17% and 4.1 µM.
The matching figures for `N#Cc1ncn(-c2ccc(F)cc2)c1/N=C/c1ccc(O)c(O)c1`: 58%, 11% and 4.4 µM.
The like results for `O=Cc1ccc(O)c(O)c1` [PROTOCATECHUALDEHYDE] were, in that order, 51%, 35% and 5.4 µM.
As for `N#Cc1ncn(-c2ccc(F)cc2)c1/N=C/c1ccc(O)c(O)c1O`, the Activity was 53% in experiment [1] and 34% in experiment [3]. Also, the half-inhibitory concentration (IC50) in experiment [2] was found to be 8.4 µM.
As for `N#Cc1ncn(-c2ccc(O)cc2)c1/N=C/c1c(O)cc(O)cc1O`, the Activity in experiment [1] is 55%; in experiment [3] it was 17%; in experiment [7], below 50%. Besides, in experiment [5], the DPPH remaining stood at 45.9%.
`COc1cc(C=O)ccc1O`: the Activity in experiment [1] was 37%; in experiment [3] it was 30%. Also, the DPPH remaining in experiment [5] turned out to be 97.6%.
As to `Cn1cnc(C#N)c1/N=C/c1ccc(O)c(O)c1O`, the Activity in experiment [1] is 54%; in experiment [3] it was 37%. In addition, the IC50 in experiment [2] came to 7 µM.
The matching figures for `O=Cc1ccc(O)c(O)c1O`: 46%, 34% and 11.6 µM.
In the case of `O=Cc1c(O)cc(O)cc1O`, the results for the Activity in experiment [1] and in experiment [3] were 42% and 36%, respectively. Also, the DPPH remaining in experiment [5] turned out to be 91.2%.
The like results for `COc1ccc(-n2cnc(C#N)c2/N=C/c2ccc(O)c(OC)c2)cc1` were, in that order, 47%, 12% and 88.6%.
Take `N#Cc1ncn(-c2ccc(F)cc2)c1/N=C/c1cc(O)c(O)c(O)c1`: the values for the Activity in experiment [1] and in experiment [3] were 54% and 30%, respectively. The IC50 in experiment [2] turned out to be 5.8 µM.
Turning to `Cn1cnc(C#N)c1/N=C/c1c(O)cc(O)cc1O`, the values for the Activity in experiment [1] and in experiment [3] were 54% and 18%, respectively. The DPPH remaining in experiment [5] was 49.9%.
On to `COc1ccc(-n2cnc(C#N)c2/N=C/c2cc(O)c(O)c(O)c2)cc1`, for which the Activity in experiment [1] was 51%; in experiment [3], 42%. Moreover, the IC50 in experiment [2] came out at 4 µM.
The like results for `COc1ccc(-n2cnc(C#N)c2/N=C/c2ccc(O)c(O)c2O)cc1` were, in that order, 57%, 25% and 7.3 µM.
The like results for `Cc1c(C)c2c(c(C)c1O)CCC(C)(C(=O)O)O2` (centres undefined) [TROLOX] were, in that order, 53%, 31% and 9.5 µM.
For `COc1ccc(-n2cnc(C#N)c2/N=C/c2c(O)cc(O)cc2O)cc1`, the Activity in experiment [1] is 62%; in experiment [3], 16%. Also, the DPPH remaining in experiment [5] turned out to be 48.3%.

As usually defined, the IC50 is the concentration needed to halve the response being measured.
